According to article PMC5689172 (Biochemistry and Biophysics Reports, 2016):
≈ marks a conversion by molar mass, not a printed value. Read-outs that look alike come from different tables or passages of the source.

Experiments:
Cytotoxicity, MTT assay = type: cell-based; settings: human, MRC-5 cells (normal embryonic lung cell line)
S. dysenteriae = test: Antimicrobial activity, agar dilution method; type: cell-based; settings: Shigella dysenteriae
Outline: (§1)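 Test compound in DMSO, mixed with Mueller–Hinton broth, two-fold serially diluted, and incorporated into MH agar at final 0.25–256 μg/mL. Agar with 0.5% DMSO served as reagent control. Organisms were grown overnight in MH broth at 37 °C, diluted in normal saline to 0.5 McFarland (1.5×10⁸ CFU/mL), and inoculated onto plates. Plates were incubated at 37 °C for 24–48 h, then MIC was recorded.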

P. shigelloides = test: Antimicrobial activity, agar dilution method; type: cell-based; settings: Plesiomonas shigelloides, P. shigelloides; agar dilution
[1] = test system: K. pneumoniae ATCC 700603; test: Antimicrobial activity, agar dilution method; type: cell-based; settings: Klebsiella pneumoniae, ATCC700603
Outline: as §1

L. monocytogenes = test: Antimicrobial activity, agar dilution method; type: cell-based; settings: Listeria monocytogenes
Outline: as §1

[2] = test system: S. Choleraesuis ATCC 10708; test: Antimicrobial activity, agar dilution method; type: cell-based; settings: Salmonella enterica, ATCC10708|CHOLERAESUIS
Outline: as §1

S. Enteritidis = test: Antimicrobial activity, agar dilution method; type: cell-based; settings: Salmonella enterica
Outline: as §1

[3] = test system: S. Typhimurium ATCC 13311; test: Antimicrobial activity, agar dilution method; type: cell-based; settings: Salmonella enterica, ATCC13311|TYPHIMURIUM
Outline: as §1

S. aureus ATCC 25923 = test: Antimicrobial activity, agar dilution method; type: cell-based; settings: Staphylococcus aureus, ATCC25923
Outline: as §1

[4] = test system: S. putrefaciens ATCC 8071; test: Antimicrobial activity, agar dilution method; type: cell-based; settings: Shewanella putrefaciens, ATCC8071
Outline: as §1

[5] = test system: C. diphtheriae NCTC 10356; test: Antimicrobial activity, agar dilution method; type: cell-based; settings: Corynebacterium diphtheriae, NCTC10356
Outline: as §1

E. coli ATCC 25922 = test: Antimicrobial activity, agar dilution method; type: cell-based; settings: Escherichia coli, ATCC25922
Outline: as §1

[6] = test system: A. xylosoxidans ATCC 27061; test: Antimicrobial activity, agar dilution method; type: cell-based; settings: Achromobacter xylosoxidans, ATCC27061
Outline: as §1

P. aeruginosa ATCC 27853 = test: Antimicrobial activity, agar dilution method; type: cell-based, Pseudomonas aeruginosa; settings: Pseudomonas aeruginosa, ATCC27853
Outline: as §1

P. stutzeri ATCC 17587 = test: Antimicrobial activity, agar dilution method; type: cell-based, Pseudomonas stutzeri; settings: Stutzerimonas stutzeri, ATCC17587
Outline: as §1

A. hydrophila = test: Antimicrobial activity, agar dilution method; type: cell-based; settings: Aeromonas hydrophila
Outline: as §1

diploid fungi and yeast = test: Antimicrobial activity, agar dilution method, summarised over the group; type: cell-based, Candida albicans; settings: Saccharomyces cerevisiae, ATCC2601|ATCC90028
Outline: as §1

[7] = test system: S. epidermidis ATCC 12228; test: Antimicrobial activity, agar dilution method; type: cell-based; settings: Staphylococcus epidermidis, ATCC12228
Outline: as §1

E. faecalis ATCC 33186 = test: Antimicrobial activity, agar dilution method; type: cell-based; settings: Enterococcus faecalis, ATCC33186
Outline: as §1

[8] = test system: twenty-seven strains of microorganisms; type: cell-based
Outline: as §1

Gram-negative bacteria = test: Antimicrobial activity, agar dilution method, summarised over the group; type: cell-based
Outline: as §1

B. cereus = test: Antimicrobial activity, agar dilution method; type: cell-based; settings: Bacillus cereus
Outline: as §1

S. marcescens ATCC 8100 = test: Antimicrobial activity, agar dilution method; type: cell-based; settings: Serratia marcescens, ATCC8100
Outline: as §1

M. luteus ATCC 10240 = test: Antimicrobial activity, agar dilution method; type: cell-based; settings: Micrococcus luteus, ATCC10240
Outline: as §1

M. morganii = test: Antimicrobial activity, agar dilution method; type: cell-based; settings: Morganella morganii
Outline: as §1

S. cerevisiae ATCC 2601 = test: Antimicrobial activity, agar dilution method; type: cell-based; settings: Saccharomyces cerevisiae, ATCC2601
Outline: as §1

C. freundii = test: Antimicrobial activity, agar dilution method; type: cell-based; settings: Citrobacter freundii
Outline: as §1

S. aureus ATCC 29213 = test: Antimicrobial activity, agar dilution method; type: cell-based; settings: Staphylococcus aureus, ATCC29213
Outline: as §1

MRC-5 cell line = test: Cytotoxicity, MTT assay; type: cell-based; settings: MRC-5 normal cells, MTT
C. albicans ATCC 90028 = test: Antimicrobial activity, agar dilution method; type: cell-based; settings: Candida albicans, ATCC90028
Outline: as §1

E. faecalis ATCC 29212 = test: Antimicrobial activity, agar dilution method; type: cell-based; settings: Enterococcus faecalis, ATCC29212
Outline: as §1

B. subtilis ATCC 6633 = test: Antimicrobial activity, agar dilution method; type: cell-based; settings: Bacillus subtilis, ATCC6633
Outline: as §1

P. aeruginosa = settings: anti-biofilm agent; cited from earlier work
[9] = Antioxidant activity, DPPH radical scavenging assay; type: biochemical
Outline: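 Sample solution (test compound, 1 mg/mL in DMSO) was mixed with 0.1 mM DPPH in methanol and kept 30 min in the dark. Absorbance was read at 517 nm. Radical scavenging activity (%) = [1 − Abs(sample)/Abs(control)] × 100. α-Tocopherol was the positive control.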

E. coli = settings: cited from earlier work

SMILES | IC50 at 48 h (Cytotoxicity, MTT assay) | MIC (S. dysenteriae) | MIC (P. shigelloides) | MIC [1] | MIC (L. monocytogenes) | MIC [2] | MIC (S. Enteritidis) | MIC [3] | MIC (S. aureus ATCC 25923) | MIC [4] | MIC [5] | MIC (E. coli ATCC 25922) | MIC [6] | MIC (P. aeruginosa ATCC 27853) | MIC (P. stutzeri ATCC 17587) | MIC (A. hydrophila) | MIC [7] | MIC (E. faecalis ATCC 33186) | MIC (Gram-negative bacteria) | MIC (B. cereus) | further results
COc1cccc2c1C(=O)c1c(O)c3c(c(O)c1C2=O)C[C@@](O)(C(=O)CO)C[C@@H]3O[C@H]1C[C@H](N)[C@H](O)[C@H](C)O1 [Doxorubicin] | 0.62 ± 0.03 µM | – | – | – | – | – | – | – | – | – | – | – | – | – | – | – | – | – | – | – | –
Oc1c(I)cc(I)c2cccnc12 [Iodoquinol (7), iodoquinol] | – | 645 µM (≈ 256 µg/mL) | 645 µM (≈ 256 µg/mL) | > 645 µM | 645 µM (≈ 256 µg/mL) | > 645 µM | > 645 µM | > 645 µM | 645 µM (≈ 256 µg/mL) | 645 µM (≈ 256 µg/mL) | > 645 µM | > 645 µM | > 645 µM | > 645 µM | > 645 µM | 645 µM (≈ 256 µg/mL) | 645 µM (≈ 256 µg/mL) | > 645 µM | ≥ 645 µM | 645 µM (≈ 256 µg/mL) | MIC (diploid fungi and yeast): ≥ 645 µM; MIC ([8]; most of the bacterial strains / most of the tested microorganisms): ≥ 645 µM; MIC (S. marcescens ATCC 8100): > 645 µM; MIC (M. luteus ATCC 10240): 322 µM (≈ 128 µg/mL); MIC (M. morganii): > 645 µM; MIC (S. cerevisiae ATCC 2601): > 645 µM; MIC (C. freundii): > 645 µM; MIC (S. aureus ATCC 29213): 645 µM (≈ 256 µg/mL); cytotoxicity in words (MRC-5 cell line): non-cytotoxic; MIC (C. albicans ATCC 90028): 645 µM (≈ 256 µg/mL); MIC (E. faecalis ATCC 29212): > 645 µM; MIC (B. subtilis ATCC 6633): 80.6 µM (≈ 32 µg/mL)
O=[N+]([O-])c1ccc(O)c2ncccc12 [NQ (2), Nitroxoline] | 88.1 ± 2.11 µM | 21 µM (≈ 4 µg/mL) | 42.1 µM (≈ 8 µg/mL) | 84.1 µM (≈ 16 µg/mL) | 42.1 µM (≈ 8 µg/mL) | 84.1 µM (≈ 16 µg/mL) | 21 µM (≈ 4 µg/mL) | 21 µM (≈ 4 µg/mL) | 42.1 µM (≈ 8 µg/mL) | 10.5 µM (≈ 2 µg/mL) | 42.1 µM (≈ 8 µg/mL) | 21 µM (≈ 4 µg/mL) | 21 µM (≈ 4 µg/mL) | 84.1 µM (≈ 16 µg/mL) | 10.5 µM (≈ 2 µg/mL) | 5.26 µM (≈ 1 µg/mL) | 42.1 µM (≈ 8 µg/mL) | 42.1 µM (≈ 8 µg/mL) | 5.26 to 84.1 µM (≈ 1 to 16 µg/mL) | 21 µM (≈ 4 µg/mL) | MIC (P. aeruginosa): 84.14 to 168.28 µM; antioxidant activity in words [9]: inactive antioxidants; MIC ([8]; both the Gram-positive and Gram-negative bacteria): 5.26 to 84.1 µM (≈ 1 to 16 µg/mL); MIC (S. marcescens ATCC 8100): 21 µM (≈ 4 µg/mL); MIC (M. luteus ATCC 10240): 10.5 µM (≈ 2 µg/mL); MIC (M. morganii): 42.1 µM (≈ 8 µg/mL); MIC (S. cerevisiae ATCC 2601): 42.1 µM (≈ 8 µg/mL); MIC (C. freundii): 21 µM (≈ 4 µg/mL); MIC (S. aureus ATCC 29213): 42.1 µM (≈ 8 µg/mL); MIC (C. albicans ATCC 90028): 42.1 µM (≈ 8 µg/mL); MIC (E. faecalis ATCC 29212): 42.1 µM (≈ 8 µg/mL); MIC (B. subtilis ATCC 6633): 42.1 µM (≈ 8 µg/mL); MIC (E. coli): 42.07 µM (≈ 8 µg/mL)
Cc1c(C)c2c(c(C)c1O)CC[C@@](C)(CCC[C@H](C)CCC[C@H](C)CCCC(C)C)O2 [α-tocopherol, α-Tocopherol] | – | – | – | – | – | – | – | – | – | – | – | – | – | – | – | – | – | – | – | – | IC50 ([9]; read-out: RSA IC50, 30 min, 517 nm): 13.5 µM
